Consider four compounds from ChEMBL document CHEMBL4028899, “Tyrocidine A Analogues Bearing the Planar d-Phe-2-Abz Turn Motif: How Conformation Impacts Bioactivity” (J Med Chem, 2017).

In brackets after ≈: the same amount, converted by molar mass. Activity calls are given as the source filed them. No cut-off for these calls is given here. Square brackets hold non-standard residues; d marks the D form. Peptide text beside a SMILES is read from it. Orn = NCCC[C@H](N)C(=O)O; 2Abz = Nc1ccccc1C(=O)O

Series [1] deals with Staphylococcus aureus. The series is described as follows: Antibacterial activity against Staphylococcus aureus assessed as induction of cell membrane rupture at 4 times MIC after 1 hr by uranyl acetate/lead citrate staining-based transmission electron microscopic method. Type of series: functional. Put shortly: (§1)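 Overnight cultures in non-cation-adjusted MHB were diluted to OD 0.4. 1 mL aliquots were incubated 1 h at 37 °C with compound at 4 x MIC or without compound (control). Cells were washed in Tris buffer (pH 7.4) and fixed in 4% glutaraldehyde for 2 h at room temperature. They were post-fixed in 1% osmium tetroxide, ethanol/acetone dehydrated, epoxy embedded (60 °C, 48 h), ultrathin sectioned and imaged by TEM.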

Series [2] deals with Candida albicans. The series is described as follows: Antifungal activity against Candida albicans after 48 hrs. Type of series: functional. In short, it runs like this: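 A single C. albicans colony was taken into RPMI, adjusted to OD 0.1 and diluted 1:100. Two-fold compound dilutions were set up as for the bacterial microdilution and incubated 48 h. MIC was scored visually from colonies on the well bottoms as the lowest concentration with no growth, from three concordant experiments each with three internal replicates.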

Series [3] relates to Pseudomonas aeruginosa. The series is described as follows: Antibacterial activity against Pseudomonas aeruginosa assessed as induction of total membrane lysis at 4 times MIC after 1 hr by uranyl acetate/lead citrate staining-based transmission electron microscopic method. Format: functional. In short, it runs like this:
as §1

The next series relates to Escherichia coli. Put plainly: Antibacterial activity against Escherichia coli after 18 hrs. Format: functional. Put shortly: (§2)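 Broth microdilution in non-cation-adjusted MHB. Overnight 37 °C cultures adjusted to OD 0.1, then diluted 1:100. Two-fold compound dilutions were prepared in the plate before inoculation, with growth and sterility controls. Plates were incubated 18 h at 37 °C and read at OD600. MIC was the lowest concentration with no growth, from three concordant experiments each with three internal replicates.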

Series [4] deals with Staphylococcus aureus. Put plainly: Antibacterial activity against Staphylococcus aureus assessed as induction of cell wall rupture at 4 times MIC after 1 hr by uranyl acetate/lead citrate staining-based transmission electron microscopic method. Type of series: functional. In short, it runs like this: as §1
The subject of series [5] is Candida albicans. The series is described as follows: Antifungal activity against Candida albicans after 48 hrs in presence of 0.39 uM amphotericin B. Format: functional. In short, it runs like this:
(§3)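 C. albicans in RPMI (OD 0.1, diluted 1:100) was tested by two-fold compound dilution with 48 h incubation. The medium was supplemented with amphotericin B at 0.78 or 1.56 µM, giving a final 0.39 or 0.78 µM per well. MIC was read visually as no colony growth, from three concordant experiments each with three internal replicates.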

For series [6], the system named is Staphylococcus aureus. Put plainly: Antibacterial activity against Staphylococcus aureus after 18 hrs. Type of series: functional. Put shortly: as §2
The subject of series [7] is Pseudomonas aeruginosa. Put plainly: Antibacterial activity against Pseudomonas aeruginosa after 18 hrs. Format: functional. Put shortly: as §2
Series [8] concerns Staphylococcus aureus. The series is described as follows: Antibacterial activity against Staphylococcus aureus assessed as decrease in intracellular density at 4 times MIC after 1 hr by uranyl acetate/lead citrate staining-based transmission electron microscopic method. Type of series: functional, cell-based. Put shortly: as §1
The subject of series [9] is Pseudomonas aeruginosa. The series is described as follows: Antibacterial activity against Pseudomonas aeruginosa assessed as induction of cell blebbing at 4 times MIC after 1 hr by uranyl acetate/lead citrate staining-based transmission electron microscopic method. Format: functional. Put shortly: as §1
Series [10] has as its system Candida albicans. Put plainly: Antifungal activity against Candida albicans after 48 hrs in presence of 0.78 uM amphotericin B. Type of series: functional. In short, it runs like this: as §3
The nature of series [11]: Solubility of the compound in water. Type of series: physicochemical. Particulars: buffer.
In series [12] the test system is Pseudomonas aeruginosa. The series is described as follows: Antibacterial activity against Pseudomonas aeruginosa assessed as induction of cell membrane rupture at 4 times MIC after 1 hr by uranyl acetate/lead citrate staining-based transmission electron microscopic method. Type of series: functional. Put shortly:
as §1

Broadly, the MIC is the lowest concentration that inhibits growth of the organism. `CC(C)C[C@@H]1NC(=O)[C@H](CCCN)NC(=O)[C@H](C(C)C)NC(=O)[C@H](Cc2ccc(O)cc2)NC(=O)[C@H](CCCCN)NC(=O)[C@H](CC(N)=O)NC(=O)[C@@H](Cc2ccccc2)NC(=O)[C@H](Cc2ccccc2)NC(=O)c2ccccc2NC(=O)[C@@H](Cc2ccccc2)NC1=O` (cyclo([2Abz]F[dF]NKYV[Orn]L[dF])): the outcome with Staphylococcus aureus [1], in the series with Pseudomonas aeruginosa [3], in the series on Staphylococcus aureus [4], in the series on Staphylococcus aureus [8] and in the series with Pseudomonas aeruginosa [9] was Active. The MIC amounted to 12.5 µM (≈ 16.2 µg/mL) in the series on Candida albicans [2]; 12.5 µM (≈ 16.2 µg/mL) in the series with Escherichia coli; 0.78 µM in the series on Candida albicans [5]; 1.56 µM (≈ 2.02 µg/mL) against Staphylococcus aureus [6]; 25 µM (≈ 32.3 µg/mL) with Pseudomonas aeruginosa [7]; 0.39 µM in the series on Candida albicans [10].
`CC(C)C[C@@H]1NC(=O)[C@H](CCCN)NC(=O)[C@H](C(C)C)NC(=O)[C@H](Cc2ccc(O)cc2)NC(=O)[C@H](CCC(N)=O)NC(=O)[C@H](CC(N)=O)NC(=O)[C@@H](Cc2ccccc2)NC(=O)[C@H](Cc2ccccc2)NC(=O)c2ccccc2NC(=O)[C@@H](Cc2ccccc2)NC1=O` (cyclo([2Abz]F[dF]NQYV[Orn]L[dF])): the MIC in the series on Escherichia coli amounted to 50 µM (≈ 64.6 µg/mL); in the series on Staphylococcus aureus [6], 6.25 µM (≈ 8.08 µg/mL); against Pseudomonas aeruginosa [7], 100 µM (≈ 129 µg/mL). Moreover, the solubility entry in [11] is listed as “Insoluble”.
On to `C[C@@H]1[C@H](O)[C@@H](C)/C=C/C=C/C=C/C=C/C=C/C=C/C=C/[C@H](O[C@@H]2O[C@H](C)[C@@H](O)[C@H](N)[C@@H]2O)C[C@@H]2O[C@](O)(C[C@@H](O)C[C@@H](O)[C@H](O)CC[C@@H](O)C[C@@H](O)CC(=O)O[C@H]1C)C[C@H](O)[C@H]2C(=O)O` [AMPHOTERICIN B], for which, in the series with Candida albicans [2], the MIC is 1.56 µM (≈ 1.44 µg/mL).
Consider `CC(C)C[C@@H]1NC(=O)[C@H](CCCN)NC(=O)[C@H](C(C)C)NC(=O)[C@H](Cc2ccc(O)cc2)NC(=O)[C@H](CCC(N)=O)NC(=O)[C@H](CC(N)=O)NC(=O)[C@@H](Cc2ccccc2)NC(=O)[C@H](Cc2ccccc2)NC(=O)[C@@H]2CCCN2C(=O)[C@@H](Cc2ccccc2)NC1=O` [TYROCIDINE A] (cyclo(F[dF]NQYV[Orn]L[dF]P)), for which the result in the series on Staphylococcus aureus [1], in the series with Staphylococcus aureus [4] and with Staphylococcus aureus [8] was Active. Moreover, the MIC in the series on Candida albicans [2] turned out to be 3.12 µM (≈ 3.97 µg/mL); in the series on Escherichia coli it was 25 µM (≈ 31.8 µg/mL); in the series on Candida albicans [5], 0.78 µM; in the series with Staphylococcus aureus [6], 1.56 µM (≈ 1.98 µg/mL); against Pseudomonas aeruginosa [7] it was 100 µM (≈ 127 µg/mL); with Candida albicans [10], 0.39 µM. For the same compound, the outcome in the series with Pseudomonas aeruginosa [12] was inactive.
